Experimental data as given in ChEMBL document CHEMBL4138073, “Synthesis and biological evaluation of 8-hydroxy-2,7-naphthyridin-2-ium salts as novel inhibitors of acetylcholinesterase (AChE) and butyrylcholinesterase (BChE)” (Medchemcomm, 2017).
Calls of active or inactive are those of the source. The calls are words filed in the database; no cut-off is given here.

How the values were obtained:
[1] = molecular target: Cholinesterase (Equus caballus) (UniProt P81908); test: Inhibition of horse serum BChE at 10 uM using butyrylthiocholine chloride substrate by spectrophotometry based Ellman's assay
Cholinesterase (Equus caballus), sequence (P81908 whole entry): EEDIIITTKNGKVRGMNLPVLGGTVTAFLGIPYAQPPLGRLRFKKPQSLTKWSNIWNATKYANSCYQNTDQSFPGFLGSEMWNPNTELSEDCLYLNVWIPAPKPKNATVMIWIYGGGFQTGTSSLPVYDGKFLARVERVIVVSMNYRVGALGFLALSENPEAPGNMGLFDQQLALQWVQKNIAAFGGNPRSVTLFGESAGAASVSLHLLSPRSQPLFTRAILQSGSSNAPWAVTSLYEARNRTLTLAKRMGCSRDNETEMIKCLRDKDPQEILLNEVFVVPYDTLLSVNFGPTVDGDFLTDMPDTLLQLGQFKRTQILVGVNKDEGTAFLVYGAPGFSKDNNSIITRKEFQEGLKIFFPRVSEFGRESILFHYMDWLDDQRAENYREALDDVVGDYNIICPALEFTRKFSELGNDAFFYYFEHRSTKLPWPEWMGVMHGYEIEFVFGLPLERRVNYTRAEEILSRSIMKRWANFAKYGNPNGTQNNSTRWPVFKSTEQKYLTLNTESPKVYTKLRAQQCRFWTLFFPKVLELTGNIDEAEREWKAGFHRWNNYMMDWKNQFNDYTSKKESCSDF
In short: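 Ellman kinetic assay in microplates: equine serum BChE (final 0.350 U/ml) added last to start reaction; butyrylthiocholine chloride pseudo-substrate with DTNB; absorbance at 412 nm; 25 °C (room temperature). Tris-HCl 50 mM pH 8 buffer with DMSO ≤0.05% final. Compound absorbance read before enzyme addition as blank. Physostigmine 10 µM final as positive control. Primary screen at 10 µM.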

[2] = molecular target: Cholinesterase (Equus caballus, UniProt P81908); test: Inhibition of horse serum BChE at using butyrylthiocholine chloride substrate by spectrophotometry based Ellman's assay
Cholinesterase, sequence (P81908 whole entry): as above

[3] = molecular target: Acetylcholinesterase (Electrophorus electricus, UniProt O42275); test: Inhibition of electric eel AChE at using acetylthiocholine iodide substrate by spectrophotometry based Ellman's assay
Acetylcholinesterase, sequence (O42275 whole entry): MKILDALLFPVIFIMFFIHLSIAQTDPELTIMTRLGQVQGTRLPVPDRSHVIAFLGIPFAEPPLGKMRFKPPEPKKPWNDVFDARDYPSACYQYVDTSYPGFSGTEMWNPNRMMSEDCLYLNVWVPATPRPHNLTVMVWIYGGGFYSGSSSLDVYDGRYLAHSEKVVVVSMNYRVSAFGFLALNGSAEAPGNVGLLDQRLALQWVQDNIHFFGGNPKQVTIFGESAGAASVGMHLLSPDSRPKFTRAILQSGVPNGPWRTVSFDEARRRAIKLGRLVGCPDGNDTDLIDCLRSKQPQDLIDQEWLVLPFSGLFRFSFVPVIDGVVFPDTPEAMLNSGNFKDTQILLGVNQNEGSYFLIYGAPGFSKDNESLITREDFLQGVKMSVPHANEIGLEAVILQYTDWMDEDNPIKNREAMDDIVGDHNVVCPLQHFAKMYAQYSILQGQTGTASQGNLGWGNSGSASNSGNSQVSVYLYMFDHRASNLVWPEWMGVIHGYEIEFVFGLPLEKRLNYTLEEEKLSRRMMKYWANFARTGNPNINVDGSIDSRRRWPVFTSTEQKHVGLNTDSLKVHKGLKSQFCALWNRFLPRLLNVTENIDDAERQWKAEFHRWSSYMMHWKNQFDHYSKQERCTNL

[4] = Dissociation constant, pKa of the compound at 52 uM at pH 2.3 to 12.3 by UV-Vis spectroscopy; format: physicochemical

| SMILES | inhibition [1] | IC50 [2] | IC50 [3] | pKa at 52 µM [4] |
| --- | --- | --- | --- | --- |
| Oc1nc(-c2ccc3ccccc3c2)cc2cc[n+](Cc3ccccc3)cc12 | 97.1% | 2.88 µM | 0.99 µM | – |
| CC[n+]1ccc2cc(-c3ccccn3)nc(O)c2c1 | 48.5% | – | – | – |
| Oc1nc2c(c3cc[n+](Cc4ccccc4)cc13)CCc1ccccc1-2 | inactive | – | – | – |
| Oc1nc(-c2ccccc2)cc2cc[n+](Cc3ccccc3)cc12 | 76.4% | 4.99 µM | 2.57 µM | – |
| CC[n+]1ccc2c3c(nc(O)c2c1)-c1ccccc1C3 | 77.3% | – | 1.55 µM | – |
| C[n+]1ccc2cc(-c3ccccc3)[nH]c(=O)c2c1 | 51.6% | – | – | – |
| CC[n+]1ccc2cc(-c3ccccc3)nc(O)c2c1 | 45.9% | – | – | – |
| CC[n+]1ccc2cc(-c3ccc4ccccc4c3)nc(O)c2c1 | 59.5% | – | – | – |
| C[n+]1ccc2cc(-c3ccccc3)nc(O)c2c1 | – | – | – | 8.7 |
